Experimental data taken from ChEMBL document CHEMBL3044908, “Pinolide, a new nonenolide produced by Didymella pinodes , the causal agent of ascochyta blight on Pisum sativum” (J Agric Food Chem, 2012).
Calls of active or inactive are those of the source. No cut-off for these calls is given here.

Experiments:
[1] = system: Lathyrus sativus; assay: Phytotoxicity against Lathyrus sativus assessed as area of lesions at 1 mg/ml at 20 degC for 4 days; format: organism-based; details: in vivo, 96 h
Method in brief: (§1)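 Whole plants grown one per pot in 1:1 sand/peat at 20 °C, 12 h light/dark, until about seven leaves. One leaflet detached, placed abaxial side up on 0.4% water agar, epidermis cut (three cuts over 3 mm2). A 20 μL drop of metabolite (5% MeOH in water) applied over cuts, kept at 20 °C, 12 h photoperiod. 3–4 replicates, randomized; 5% MeOH control; lesion area in mm2.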

[2] = system: Phaseolus vulgaris; assay: Phytotoxicity against Phaseolus vulgaris assessed as area of lesions at 1 mg/ml at 20 degC for 4 days; format: organism-based; details: in vivo, 96 h; method in brief: as §1
[3] = system: Vicia faba; assay: Phytotoxicity against Vicia faba assessed as area of lesions at 1 mg/ml at 20 degC for 4 days; format: organism-based; details: in vivo, 96 h; method in brief: as §1
[4] = system: Chenopodium album; assay: Phytotoxicity against Chenopodium album assessed as area of lesions at 1 mg/ml at 20 degC for 4 days; format: functional; method in brief: as §1
[5] = system: Pisum fulvum; assay: Phytotoxicity against Pisum fulvum assessed as area of lesions at 1 mg/ml at 20 degC for 4 days; format: organism-based; details: lathyrus fulvus, in vivo, 96 h; method in brief: as §1
[6] = system: Lens culinaris; assay: Phytotoxicity against Lens culinaris assessed as area of lesions at 1 mg/ml at 20 degC for 4 days; format: organism-based; details: in vivo, 96 h; method in brief: as §1
[7] = system: Lupinus albus; assay: Phytotoxicity against Lupinus albus assessed as area of lesions at 1 mg/ml at 20 degC for 4 days; format: organism-based; details: in vivo, 96 h; method in brief: as §1
[8] = system: Sonchus arvensis; assay: Phytotoxicity against Sonchus arvensis (field sow-thistle) assessed as area of lesions at 1 mg/ml at 20 degC for 4 days; format: functional; method in brief: as §1
[9] = system: Cicer arietinum; assay: Phytotoxicity against Cicer arietinum assessed as area of lesions at 1 mg/ml at 20 degC for 4 days; format: organism-based; details: in vivo, 96 h; method in brief: as §1
[10] = system: Cirsium arvense; assay: Phytotoxicity against Cirsium arvense (Canada thistle) assessed as area of lesions at 1 mg/ml at 20 degC for 4 days; format: functional; method in brief: as §1
[11] = system: Medicago truncatula; assay: Phytotoxicity against Medicago truncatula assessed as area of lesions at 1 mg/ml at 20 degC for 4 days; format: organism-based; details: in vivo, 96 h; method in brief: as §1
[12] = system: Pisum sativum; assay: Phytotoxicity against Pisum sativum (pea)assessed as area of lesions at 1 mg/ml at 20 degC for 4 days; format: organism-based; details: lathyrus oleraceus, in vivo, 96 h; method in brief: as §1

CCC[C@H]1OC(=O)[C@@H](O)CC/C=C/[C@H](O)[C@@H]1O
Activity [1]: Non-toxic | Activity [2]: Non-toxic | Activity [3]: Non-toxic | Activity [4]: inactive | Activity [5]: Non-toxic | Activity [6]: Non-toxic | Activity [7]: Non-toxic | Activity [8]: inactive | Activity [9]: Non-toxic | Activity [10]: inactive | Activity [11]: Non-toxic | Activity [12]: Non-toxic

CCC[C@H]1OC(=O)[C@@H](O)CC/C=C/[C@@H](O)[C@@H]1O (relative stereo) [Pinolide]
Activity [1]: Non-toxic | Activity [2]: Non-toxic | Activity [3]: Non-toxic | Activity [4]: inactive | Activity [5]: Non-toxic | Activity [6]: Non-toxic | Activity [7]: Non-toxic | Activity [8]: inactive | Activity [9]: Non-toxic | Activity [10]: inactive | Activity [11]: Non-toxic | Activity [12]: Non-toxic

CCC[C@H]1OC(=O)[C@H](O)CC/C=C/[C@H](O)[C@@H]1O [HERBARUMIN II]
Activity [1]: Non-toxic | Activity [2]: Non-toxic | Activity [3]: Non-toxic | Activity [4]: inactive | Activity [5]: Non-toxic | Activity [6]: Non-toxic | Activity [7]: Non-toxic | Activity [8]: inactive | Activity [9]: Non-toxic | Activity [10]: inactive | Activity [11]: Non-toxic | Activity [12]: Non-toxic

C/C=C/C=C/C(=O)O[C@H]1CC/C=C/[C@H](O)[C@H](O)[C@@H](CCC)OC1=O [PINOLIDOXIN]
Activity [1]: 41.9 mm2 | Activity [2]: 34 mm2 | Activity [3]: 7.2 mm2 | Activity [4]: 47.8 mm2 | Activity [5]: 21.5 mm2 | Activity [6]: 45.5 mm2 | Activity [7]: 73.6 mm2 | Activity [8]: 23.6 mm2 | Activity [9]: 9.1 mm2 | Activity [10]: 25 mm2 | Activity [11]: 49.2 mm2 | Activity [12]: 45.5 mm2
